# Bioassay records from PubChem BioAssay.
# The list is not random: actives were taken first. Their share in the collection is about 4.6%.
# NALP3 yeast inh: blocks the NALP3 inflammasome reconstituted in yeast; Yeast reconstituted NLRP3/ASC/caspase-1, beta-gal luminescence, 24 h; inhibition, % at 10 µM; 330,000 tested, 0.39% active; AID 2825;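 active = inhibition of 50% or more; inactive = inhibition below 50%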;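 also: plate controls were induced DMSO wells for no effect and uninduced yeast grown without galactose for full effect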
# ALR H2O2 inh: inhibitors of human sulfhydryl oxidase ALR | P55789 | purified ALR, DTT oxidation, H2O2 HRP-luminol luminescence | inhibition, % (concentration not given with the values) | 290,000 tested, 3.8% active | AID 485317;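 active = mean replicate inhibition above about 79%, with every replicate also reaching it, limit read from the data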
# PolyA inhibitor: inhibitors of polyadenylation in S. cerevisiae. S. cerevisiae SKY197-pL101 polyadenylation reporter, beta-gal luminescence; efflux-impaired pdr1/pdr3 knockout yeast; score 100 = 6 SD above DMSO. activity score, % at 12 µM. 300,000 tested, 0.02% active;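 active = lowest replicate activity score at least 50, where 100 means six control SD above control mean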;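 also: yeast exposed to compound for 9 h at 30 °C; higher score means more reporter readthrough which indicates perturbed polyadenylation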
# Arrestin-AP2 inh: human beta-arrestin and AP2 interaction inhibition; inhibition, % at 10 µM; FITC-arrestin peptide / GST-AP2 beads, flow cytometry; AP2 beta2 appendage carries R879A mutation; 340,000 tested, 0.31% active; AID 504490;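 active = inhibition above a set limit, near 3 SD of compounds lacking own fluorescence, cut at about 54% in these data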;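 also: plate controls were DMSO wells for no effect and 5 µM unlabelled arrestin peptide for full effect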
#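 System: GST-AP2 R879A bound to glutathione beads, E. coli-expressed. Also added: 50 nM FITC-arrestin peptide. Schedule: compound with beads 12 min RT, then probe 1 h RT. Signal: bead flow cytometry, FITC channel. Read-out basis: percent response.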
# Pemphigus Ab inh: inhibitors of pemphigus antibody binding to human desmoglein-3. AID 588358. P32926. binding (percent of control), % at 10 µM. DSG3-coupled beads, scFv-anti-DSG3-GFP binding, flow cytometry; active compounds read low. 310,000 tested, 0.48% active;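 active = binding more than 3 SD below its plate's average and above zero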;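 also: hits lower antibody fragment binding to DSG3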
# Target sequence (P32926 whole entry, looked up, the tested form may be a part): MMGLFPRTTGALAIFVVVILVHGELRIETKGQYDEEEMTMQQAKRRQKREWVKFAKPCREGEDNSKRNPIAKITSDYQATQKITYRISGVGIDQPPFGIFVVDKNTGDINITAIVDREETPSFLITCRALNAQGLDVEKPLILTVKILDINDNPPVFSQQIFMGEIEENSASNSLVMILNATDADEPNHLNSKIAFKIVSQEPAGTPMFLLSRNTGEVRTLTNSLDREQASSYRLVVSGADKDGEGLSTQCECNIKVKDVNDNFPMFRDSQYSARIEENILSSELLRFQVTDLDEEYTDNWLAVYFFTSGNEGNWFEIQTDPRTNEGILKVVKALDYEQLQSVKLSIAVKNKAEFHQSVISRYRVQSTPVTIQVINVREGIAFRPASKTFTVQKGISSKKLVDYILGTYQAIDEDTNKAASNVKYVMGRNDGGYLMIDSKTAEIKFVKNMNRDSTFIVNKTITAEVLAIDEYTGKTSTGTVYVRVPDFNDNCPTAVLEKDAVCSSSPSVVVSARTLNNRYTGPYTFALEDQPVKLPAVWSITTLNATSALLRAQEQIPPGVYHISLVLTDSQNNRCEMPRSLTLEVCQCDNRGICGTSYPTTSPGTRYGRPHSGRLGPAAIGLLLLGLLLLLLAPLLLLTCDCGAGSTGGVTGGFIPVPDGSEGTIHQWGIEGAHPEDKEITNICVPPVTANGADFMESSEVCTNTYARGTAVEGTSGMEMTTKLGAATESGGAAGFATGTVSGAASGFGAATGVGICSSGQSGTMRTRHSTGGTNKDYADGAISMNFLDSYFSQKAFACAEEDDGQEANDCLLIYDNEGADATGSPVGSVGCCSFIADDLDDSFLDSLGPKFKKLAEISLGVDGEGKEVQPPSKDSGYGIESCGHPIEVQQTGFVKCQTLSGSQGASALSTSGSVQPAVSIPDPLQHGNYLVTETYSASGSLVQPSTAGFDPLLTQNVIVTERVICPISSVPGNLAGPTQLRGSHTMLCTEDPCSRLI
# NALP1 yeast inh: inhibitors of NALP1 inflammasome in yeast. 280,000 tested, 0.61% active. inhibition, % at 10 µM. S. cerevisiae NALP1/ASC/caspase-1 growth, X-gal OD620, 72 h. AID 2071; in the data active = inhibition mostly above about 24%, no sharp cut-off; inactive = mostly below about 32%
# The depositor's hits bear a star; u = inconclusive; x = no result given.
SMILES,NALP3 yeast inh,ALR H2O2 inh,PolyA inhibitor,Arrestin-AP2 inh,Pemphigus Ab inh,NALP1 yeast inh
CC(=O)c1cccc(-n2c(CCC(=O)O)ccc2-c2cccs2)c1,23,89*,14,4,103,14
COc1ccc(C(C#N)CC(=O)c2ccc(OC)c(OCc3ccccc3)c2)cc1OC (configuration not stated),x,x,x,x,104,x
CCn1c(CSc2nccn2C)nc2cc(C(=O)O)ccc21,-6,98*,-3,4,107,9
O=C(CN1CCN(c2ccc(F)cc2)CC1)Nc1cccnc1Cl,-2,60,-8,1,91,7
O=C1CC(NNC(=O)c2cccc(F)c2)C(=O)N1 (configuration not stated),16,92*,3,-9,112,11
CSc1ncc(Cl)c(C(=O)C(C#N)c2nc3c(C)cc(C)cc3c(=O)[nH]2)n1 (configuration not stated),-7,86*,-9,33,100,0
Clc1ccc(CSc2nnc(-c3cccnc3)n2Cc2ccco2)c(Cl)c1,3,97*,9,-9,99,18
CC1CCCN(S(=O)(=O)c2ccc(S(=O)(=O)N3CCC4(CC3)OCCO4)cc2)C1 (configuration not stated),19,-5,12,3,68*,18
CC(CCc1ccccc1)NC(=O)C(=O)c1c[nH]c2ccccc12 (configuration not stated),26,-4,9,6,115,10
CC/C(=N/N=C(/CC)c1ccc(O)cc1)c1ccc(O)cc1,1,46,-2,25,101,x
COc1cccc(C(C2C(=O)CC(C)(C)CC2=O)C2C(=O)CC(C)(C)CC2=O)c1,17,x,6,-6,98,20
CC1CCN(CCCNC(=O)c2ccc(CSCc3cccc(Cl)c3)o2)CC1,10,99*,-15,-1,116,17
O=C(Nc1cccnc1Cl)c1cc2ccccc2o1,25,-5,42,-23,112,3
O=S(=O)(c1ccc(Br)cc1Cl)N1CCN(CCO)CC1,6,-14,-2,5,103,2
Cc1sc(NC(=O)CSc2nnc3scc(-c4ccccc4)n23)c(C#N)c1C,11,-1,-23,-1,84*,16
COc1ccccc1NC(=O)c1cccc(S(=O)(=O)N2CCOCC2)c1,0,1,1,-7,x,28
COc1cc(/C=N/NC(=O)CCN2CCN(Cc3ccccc3)CC2)cc(OC)c1OC,13,x,-8,7,104,26
Cc1cc(OCCCC(=O)N2CCCCC2)cc(C)c1Cl,41,-6,-10,19,98,21*
Cc1ccc(OCC(=O)NCc2ccccn2)cc1,12,-1,-2,-4,109,28
COc1cc(C)c(N)cc1C(C)C,0,98*,-2,25,80,x
COc1ccc(NC(=O)CSc2ccc(C)cc2)cc1,26,-2,-11,2,x,-99
Cc1[nH]c(=S)sc1Cc1ccc(Cl)c(Cl)c1,-26,96*,-20,x,x,14
CC1CC1C(=O)OCC(=O)N(C)c1c(N)n(Cc2ccccc2)c(=O)[nH]c1=O (configuration not stated),10,-14,14,17,u,x
COc1ccccc1CNC(=O)Cn1cccc1,12,4,-4,3,x,20
COc1ccc(NC2CC(=O)N(CCc3ccccc3)C2=O)cc1 (configuration not stated),18,69,-23,-4,x,6
SMILES,NALP3 yeast inh,ALR H2O2 inh,PolyA inhibitor,Arrestin-AP2 inh,Pemphigus Ab inh,NALP1 yeast inh
Cn1cc(/C=N/NC(=O)c2cc3cc(Br)ccc3o2)c2ccccc21,10,-8,7,-9,101,x
Cc1oc(-c2ccccc2Cl)nc1CS(=O)(=O)CC(=O)NCCc1ccccc1,8,70,1,-1,97,2
O=C(O)c1ccc(-n2cccc2/C=N\NC(=O)c2cc3cc(Br)ccc3o2)cc1,1,87*,7,-15,87,x
CCN(CC)S(=O)(=O)c1cc(NC(=O)CNc2cccc(S(=O)(=O)N3CCCC3)c2)ccc1C,8,-1,2,15,101,x
CC(=O)N1c2ccc(S(=O)(=O)N3CCCC(C(=O)N4CCC(C)CC4)C3)cc2CC1C (configuration not stated),5,x,-8,13,-9.0*,12
COc1ccc(-n2c(C)cc(C(=O)CCl)c2C)cc1,-55,38,-20,21,105,42*
Cc1nn(C)c(C)c1NC(=O)CN1CCC(O)(c2ccc3c(c2)OCO3)CC1,4,-13,-16,8,103,31*
CCN(CC)C(=O)[C@H]1C[C@H](CC(=O)NCCN2CCOCC2)C(=O)N2CCc3c([nH]c4cc(-c5ccco5)ccc34)[C@]12C,x,x,x,16,105,x
O=C1CSC(c2cccs2)N1c1ccccc1 (configuration not stated),13,x,13,23,78,30
CCN(CC)S(=O)(=O)c1ccc(NC2c3ccccc3C(=O)N2CCN2CCOCC2)cc1 (configuration not stated),6,-5,-6,20,104,29
S=c1[nH]nc(CSCc2ccccc2Cl)n1-c1ccccc1,14,94*,-3,28,96,-2
Cc1cc(OCC(=O)NNC(=S)NC(=O)c2ccc(Br)o2)ccc1Cl,24,88*,x,0,102,2
COC(Cc1n[nH]c(=S)n1-c1ccccc1)OC,9,93*,-1,-2,103,-4
COc1ccc(-c2noc(CSc3nc(N)cc(=O)[nH]3)n2)cc1,3,-9,8,1,112,x
COCOCCn1cc(CN2CCS(=O)(=O)N(Cc3ccc(-c4ccc(Cl)c(Cl)c4)cc3)C(C)C2=O)nn1 (configuration not stated),x,x,x,x,127,x
Cc1ccc(-c2sc(-c3cccnc3)nc2CC(=O)O)cc1,15,99*,-4,-1,119,-5
CCOC(=O)c1sc(NNC(=O)c2ccc(C)cc2)nc1C,4,x,10,-6,105,-11
Cc1ccc(NC(=O)CN(C)C(=O)COc2cc(F)ccc2[N+](=O)[O-])cc1,11,-24,1,0,103,10
O=C(c1cccc(Oc2c(Cl)cccc2[N+](=O)[O-])c1)N1CCOCC1,3,-2,0,1,108,2
COc1cc(/C=N/NC(=O)c2cc3ccccc3[nH]2)ccc1O,-10,100*,8,-8,100,-29
Oc1ccc(Nc2nc(Cl)nc(NCc3ccco3)n2)cc1,1,99*,0,22,x,-25
CCCc1c(O)nc(SCC(=O)NCCc2ccc(OC)c(OC)c2)[nH]c1=O,10,98*,25,6,x,8
CCCCNC(=O)CSc1nc2ccc(Nc3nc(N4CCOCC4)nc(N4CCOCC4)n3)cc2s1,14,-2,4,-10,110,10
COCOCCn1cc(CN2CCS(=O)(=O)N(Cc3ccc(-c4ccc(F)nc4)cc3)C(CC(C)C)C2=O)nn1 (configuration not stated),x,x,x,x,106,x
Cn1c(SCC(=O)Nc2ccc3c(c2)n(C)c(=O)n3C)nnc1-c1ccncc1,-7,-11,7,8,x,-5
Cc1ccc(Nc2c(-c3ccc(C)o3)nc3ncccn23)cc1,4,x,57*,-11,101,28
